Assay results taken from ChEMBL document CHEMBL2331506, “Design, synthesis, antiviral and cytostatic evaluation of novel isoxazolidine nucleotide analogues with a carbamoyl linker” (Bioorg Med Chem, 2013).
Calls of active or inactive are those of the source. The rule behind the calls is not given here.

Experiments:
K562 = assay: Cytotoxicity against human K562 cells; type: functional, cell-based
HeLa [1] = assay: Cytotoxicity against human HeLa cells; type: functional, cell-based
[2] = tested on: Mammalian orthoreovirus 1; assay: Antiviral activity against Reovirus 1 infected in african green monkey Vero cells assessed as reduction of virus-induced cytopathogenicity at 250 uM; type: functional, organism-based
Summary of the method: (§1)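 Confluent monolayers (HEL fibroblasts, Vero, or HeLa cells as listed) were infected with 100 CCID50 of virus in the presence of varying compound concentrations. Virus-induced cytopathicity or plaque formation was scored once cytopathicity was complete in untreated infected controls. EC50 was taken as the concentration reducing cytopathogenicity or plaque formation by 50%.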

[3] = Cytotoxicity against cat CRFK cells assessed as alteration of cell morphology up to 100 uM by microscopic analysis; type: cell-based, Felis catus
Summary of the method: (§2)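 Uninfected host-cell cultures were exposed to compound and examined by microscopy. Cytotoxicity was expressed as the minimum cytotoxic concentration (MCC) causing a microscopically detectable alteration of normal cell morphology.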

[4] = tested on: Vesicular stomatitis virus; assay: Antiviral activity against Vesicular stomatitis virus infected in human HeLa cells assessed as reduction of virus-induced cytopathogenicity at 250 uM; type: functional, organism-based
Summary of the method: (§3)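 Confluent cell monolayers were infected with 100 CCID50 of virus while exposed to varying compound concentrations. Cytopathicity was scored once it was complete in untreated infected controls. EC50 was taken as the concentration that reduced virus-induced cytopathogenicity by 50%.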

Influenza A virus [5] = assay: Antiviral activity against Influenza A virus H1N1 infected in dog MDCK cells assessed as reduction of virus-induced cytopathogenicity at 250 uM; type: functional, organism-based; summary of the method: as §3
Feline coronavirus = assay: Antiviral activity against Feline coronavirus infected in cat CRFK cells assessed as reduction of virus-induced cytopathogenicity at 250 uM; type: functional, organism-based
Human alphaherpesvirus 1 [6] = assay: Antiviral activity against thymidine kinase-deficient, ACV-resistant Herpes simplex virus 1 KOS infected in human HEL cells assessed as reduction of virus-induced cytopathogenicity at 250 uM; type: functional, organism-based; summary of the method: as §3
Sindbis virus = assay: Antiviral activity against Sindbis virus infected in african green monkey Vero cells assessed as reduction of virus-induced cytopathogenicity at 250 uM; type: functional, organism-based; summary of the method: as §1
[7] = tested on: Human immunodeficiency virus 1; assay: Antiviral activity against Human immunodeficiency virus 1 3B infected in human CEM cells assessed as reduction of virus-induced giant cell formation at 250 uM after 4 to 5 days; type: functional, organism-based; conditions: CCRF-CEM
Summary of the method: (§4)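 CEM cells at 3 × 10^5 cells/mL were infected with HIV at 100 CCID50 per mL in the presence of compound dilutions. They were held 4–5 days at 37 °C in humidified CO2. Syncytium (giant cell) formation was scored microscopically, and EC50 was taken as the concentration inhibiting giant cell formation by 50%.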

Influenza A virus [8] = assay: Antiviral activity against Influenza A virus H3N2 infected in dog MDCK cells assessed as reduction of virus-induced cytopathogenicity at 250 uM; type: functional, organism-based; summary of the method: as §3
HEL = assay: Cytotoxicity against human HEL cells assessed as alteration of cell morphology up to 100 uM by microscopic analysis; type: cell-based; summary of the method: as §2
Vero = assay: Cytotoxicity against african green monkey Vero cells assessed as alteration of cell morphology up to 100 uM by microscopic analysis; type: cell-based; conditions: chlorocebus sabaeus; summary of the method: as §2
Felid alphaherpesvirus 1 = assay: Antiviral activity against Feline herpes virus infected in cat CRFK cells assessed as reduction of virus-induced cytopathogenicity at 250 uM; type: functional, organism-based
[9] = tested on: Human immunodeficiency virus 2; assay: Antiviral activity against Human immunodeficiency virus 2 ROD infected in human CEM cells assessed as reduction of virus-induced giant cell formation at 250 uM after 4 to 5 days; type: functional, organism-based; conditions: CCRF-CEM; summary of the method: as §4
Human respirovirus 3 = assay: Antiviral activity against Parainfluenza virus 3 infected in african green monkey Vero cells assessed as reduction of virus-induced cytopathogenicity at 250 uM; type: functional, organism-based; summary of the method: as §1
Punta Toro virus = assay: Antiviral activity against Punta Toro virus infected in african green monkey Vero cells assessed as reduction of virus-induced cytopathogenicity at 250 uM; type: functional, organism-based; summary of the method: as §1
L1210 = assay: Cytostatic activity against mouse L1210 cells assessed as inhibition of cell proliferation after 48 hrs by Coulter counter analysis; type: functional, cell-based; conditions: L1210, 48 h
Summary of the method: (§5)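 Each well received (5–7.5) × 10^4 tumor cells plus compound. L1210 cells grew 48 h and CEM and HeLa cells grew 72 h, at 37 °C in humidified CO2. Cells were then counted electronically, and IC50 was taken as the concentration inhibiting proliferation by 50%.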

[10] = tested on: Respiratory syncytial virus; assay: Antiviral activity against Respiratory syncytial virus long infected in human HeLa cells assessed as reduction of virus-induced cytopathogenicity at 250 uM; type: functional, organism-based; summary of the method: as §1
HeLa [11] = assay: Cytostatic activity against human HeLa cells assessed as inhibition of cell proliferation after 72 hrs by Coulter counter analysis; type: functional, cell-based; summary of the method: as §5
Human alphaherpesvirus 1 [12] = assay: Antiviral activity against Herpes simplex virus 1 KOS infected in human HEL cells assessed as reduction of virus-induced cytopathogenicity at 250 uM; type: functional, organism-based; summary of the method: as §1
MDCK = assay: Cytotoxicity against dog MDCK cells assessed as alteration of cell morphology up to 100 uM by microscopic analysis; type: cell-based, Canis lupus familiaris; summary of the method: as §2
Influenza B virus = assay: Antiviral activity against Influenza B virus infected in dog MDCK cells assessed as reduction of virus-induced cytopathogenicity at 250 uM; type: functional, organism-based; summary of the method: as §3
[13] = tested on: Vesicular stomatitis virus; assay: Antiviral activity against Vesicular stomatitis virus infected in human HEL cells assessed as reduction of virus-induced cytopathogenicity at 250 uM; type: functional, organism-based; summary of the method: as §3
CCRF-CEM = assay: Cytostatic activity against human CEM cells assessed as inhibition of cell proliferation after 72 hrs by Coulter counter analysis; type: functional, cell-based; summary of the method: as §5
HeLa [14] = assay: Cytotoxicity against human HeLa cells assessed as alteration of cell morphology up to 100 uM by microscopic analysis; type: cell-based; summary of the method: as §2
Coxsackievirus B4 = assay: Antiviral activity against Coxsackievirus B4 infected in african green monkey Vero cells assessed as reduction of virus-induced cytopathogenicity at 250 uM; type: functional, organism-based; summary of the method: as §1
Human alphaherpesvirus 2 = assay: Antiviral activity against Herpes simplex virus 2 G infected in human HEL cells assessed as reduction of virus-induced cytopathogenicity at 250 uM; type: functional, organism-based; conditions: strain G; summary of the method: as §1

SMILES | inhibition [2] | Activity [3] | inhibition [4] | inhibition (Influenza A virus [5]) | inhibition (Feline coronavirus) | inhibition (Human alphaherpesvirus 1 [6]) | inhibition (Sindbis virus) | inhibition [7] | inhibition (Influenza A virus [8]) | Activity (HEL) | Activity (Vero) | inhibition (Felid alphaherpesvirus 1) | inhibition [9] | inhibition (Human respirovirus 3) | inhibition (Punta Toro virus) | IC50 (L1210) [µM] | inhibition [10] | IC50 (HeLa [11]) [µM] | inhibition (Human alphaherpesvirus 1 [12]) | Activity (MDCK) | other results
CCOP(=O)(OCC)C1CC(c2ccc3ccccc3c2)ON1C (centres undefined) | – | – | – | – | – | – | – | – | – | – | – | – | – | – | – | – | – | – | – | – | IC50 (K562): 90 µM
CCOP(=O)(OCC)C1CC(c2cccc3ccccc23)ON1C (centres undefined) | – | – | – | – | – | – | – | – | – | – | – | – | – | – | – | – | – | – | – | – | IC50 (HeLa [1]): 50 µM
CCOP(=O)(OCC)[C@H]1C[C@H](C(=O)Nc2ccccc2F)ON1C (mixture of isomers) | inactive | Non-toxic | inactive | inactive | inactive | inactive | inactive | inactive | inactive | Non-toxic | Non-toxic | inactive | inactive | inactive | inactive | > 250 | inactive | ≥ 250 | inactive | Non-toxic | inhibition (Influenza B virus): inactive; inhibition [13]: inactive; IC50 (CCRF-CEM): > 250 µM; Activity (HeLa [14]): Non-toxic; inhibition (Coxsackievirus B4): inactive; inhibition (Human alphaherpesvirus 2): inactive
CCOP(=O)(OCC)[C@H]1C[C@H](C(=O)Nc2cccc(F)c2)ON1C (mixture of isomers) | inactive | Non-toxic | inactive | inactive | inactive | inactive | inactive | inactive | inactive | Non-toxic | Non-toxic | inactive | inactive | inactive | inactive | > 250 | inactive | > 250 | inactive | Non-toxic | inhibition (Influenza B virus): inactive; inhibition [13]: inactive; IC50 (CCRF-CEM): > 250 µM; Activity (HeLa [14]): Non-toxic; inhibition (Coxsackievirus B4): inactive; inhibition (Human alphaherpesvirus 2): inactive
CCOP(=O)(OCC)[C@@H]1C[C@H](C(=O)Nc2cccc(F)c2)ON1C (mixture of isomers) | inactive | Non-toxic | inactive | inactive | inactive | inactive | inactive | inactive | inactive | Non-toxic | Non-toxic | inactive | inactive | inactive | inactive | 228 | inactive | ≥ 250 | inactive | Non-toxic | inhibition (Influenza B virus): inactive; inhibition [13]: inactive; IC50 (CCRF-CEM): ≥ 250 µM; Activity (HeLa [14]): Non-toxic; inhibition (Coxsackievirus B4): inactive; inhibition (Human alphaherpesvirus 2): inactive
CCOP(=O)(OCC)[C@@H]1C[C@H](C(=O)Nc2ccccc2F)ON1C (racemic) | inactive | Non-toxic | inactive | inactive | inactive | inactive | inactive | inactive | inactive | Non-toxic | Non-toxic | inactive | inactive | inactive | inactive | 130 | inactive | 177 | inactive | Non-toxic | inhibition (Influenza B virus): inactive; inhibition [13]: inactive; IC50 (CCRF-CEM): 145 µM; Activity (HeLa [14]): Non-toxic; inhibition (Coxsackievirus B4): inactive; inhibition (Human alphaherpesvirus 2): inactive
CCOP(=O)(OCC)[C@H]1C[C@H](C(=O)Nc2cccc(Br)c2)ON1C (racemic) | inactive | Non-toxic | inactive | inactive | inactive | inactive | inactive | inactive | inactive | Non-toxic | Non-toxic | inactive | inactive | inactive | inactive | > 250 | inactive | 180 | inactive | Non-toxic | inhibition (Influenza B virus): inactive; inhibition [13]: inactive; IC50 (CCRF-CEM): ≥ 250 µM; Activity (HeLa [14]): Non-toxic; inhibition (Coxsackievirus B4): inactive; inhibition (Human alphaherpesvirus 2): inactive
CCOP(=O)(OCC)[C@@H]1C[C@H](C(=O)Nc2ccc(C(C)=O)cc2)ON1C (racemic) | inactive | Non-toxic | inactive | inactive | inactive | inactive | inactive | inactive | inactive | Non-toxic | Non-toxic | inactive | inactive | inactive | inactive | 150 | inactive | 211 | inactive | Non-toxic | inhibition (Influenza B virus): inactive; inhibition [13]: inactive; IC50 (CCRF-CEM): 227 µM; Activity (HeLa [14]): Non-toxic; inhibition (Coxsackievirus B4): inactive; inhibition (Human alphaherpesvirus 2): inactive
CCOP(=O)(OCC)[C@H]1C[C@H](C(=O)Nc2ccc(Cl)cc2)ON1C (relative stereo) | inactive | Non-toxic | inactive | inactive | inactive | inactive | inactive | inactive | inactive | Non-toxic | Non-toxic | inactive | inactive | inactive | inactive | > 250 | inactive | ≥ 250 | inactive | Non-toxic | inhibition (Influenza B virus): inactive; inhibition [13]: inactive; IC50 (CCRF-CEM): > 250 µM; Activity (HeLa [14]): Non-toxic; inhibition (Coxsackievirus B4): inactive; inhibition (Human alphaherpesvirus 2): inactive
